Data as given in ChEMBL document CHEMBL1125930, “3-O-alkylascorbic acids as free-radical quenchers: synthesis and inhibitory effect on lipid peroxidation” (J Med Chem, 1991).

Legend:
[1] = species: Rattus norvegicus; assay: The compound was tested for the inhibition of lipid peroxidation in rat liver microsomes induced by [Fe3+] at a concentration of 10E-5 M.; type: functional
How it was run: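 Fasted Wistar rat liver microsomes, 2.0 mg protein in 1 mL of 83.5 mM KCl/37.2 mM Tris-HCl pH 7.4. Peroxidation started with 1 mM ADP, 10 μM FeCl3 and 0.02 mM NADPH. Compound added in 0.01 mL DMF. 37 °C for 20 min, stopped on ice. Malondialdehyde measured as TBA-reactive material: 95 °C for 20 min, butanol/pyridine extract, A532. Compared with vehicle control.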

[2] = Partition ratio obtained from HPLC analysis.; type: ADME
[3] = species: Rattus norvegicus; assay: The compound was tested for the inhibition of lipid peroxidation in rat liver microsomes induced by [Fe2+] at a concentration of 10E-5 M.; type: functional
How it was run: (§1)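 Liver microsomes from 24 h-fasted Wistar rats (8000g then 105000g pellet, in 0.15 M KCl, protein by Lowry). 1 mL mix: 83.5 mM KCl, 37.2 mM Tris-HCl pH 7.4, 10 μM FeSO4, 2 mg microsomal protein, compound in 0.01 mL DMF. 37 °C for 20 min. TBA-reactive material read at 532 nm after n-BuOH/pyridine extraction. Reported against vehicle control.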

[4] = species: Rattus norvegicus; assay: The compound was tested for the stimulation of lipid peroxidation in rat liver microsomes induced by [Fe2+] at a concentration of 10E-5 M.; type: functional; how it was run: as §1

| SMILES | k' [2] | inhibition [1] | inhibition [3] | Stimulation [4] |
| --- | --- | --- | --- | --- |
| CCCCCCCCCCCCCCOC1=C(O)C(=O)OC1C(O)CO (centres undefined) | 4.78 | 81% | 30% | – |
| CCCCCCC(=O)COC1=C(O)C(=O)OC1C(O)CO (centres undefined) | 0.24 | 27% | 20% | – |
| CCCCCCCCCCCCCCCCC(=O)COC1=C(O)OC(C(O)CO)C1=O (centres undefined) | 0.45 | 55% | – | – |
| CCCCCCCCCCCCCCC(=O)COC1=C(O)C(=O)OC1C(O)CO (centres undefined) | 4.33 | 65% | 33% | – |
| CCCCOC(=O)COC1=C(O)OC(C(O)CO)C1=O (centres undefined) | – | 10% | – | – |
| CCCCCCCCCCOC(=O)COC1=C(O)C(=O)OC1C(O)CO (centres undefined) | – | – | 31% | – |
| CCCCCCCCCCOC1=C(O)C(=O)OC1C(O)CO (centres undefined) | 1.27 | 91% | 44% | – |
| CCCCCCCCCCCCC(=O)COC1=C(O)C(=O)OC1C(O)CO (centres undefined) | 2.25 | 81% | 30% | – |
| CCCCCCCCCCCCCCCCCCOC1=C(O)[C@@H](C(O)CO)OC1=O (some centres undefined) | 1.13 | 88% | 29% | – |
| O=C1O[C@H]([C@@H](O)CO)C(O)=C1O [ASCORBIC ACID] | < 0.1 | – | – | 72% |
| CCCCCCCCCCCCCCCCC(=O)COC1=C(O)C(=O)OC1C(O)CO (centres undefined) | 8.26 | 43% | 28% | – |
| CCCCCCCCCCOC1=C(OCCCCCCCCCC)C(C(O)CO)OC1=O (centres undefined) | – | 2% | – | – |
| CCCCCCCCCCCCCCCCCCOC1=C(O)C(=O)OC1C(O)CO (centres undefined) | 17.34 | 45% | 7% | – |
| O=C1OC(C(O)CO)C(OCc2cccnc2)=C1O (centres undefined) | < 0.1 | 2% | – | – |
| CCCCCCCCCCC(=O)COC1=C(O)C(=O)OC1C(O)CO (centres undefined) | 1.14 | 88% | 44% | – |

More lines, main results first:

| k' [2] | SMILES | inhibition [1] | inhibition [3] | Stimulation [4] |
| --- | --- | --- | --- | --- |
| 9.09 | CCCCCCCCCCCCCCCCOC1=C(O)C(=O)OC1C(O)CO (centres undefined) | 74% | 21% | – |
| < 0.1 | CC(=O)COC1=C(O)C(C2COC(C)(C)O2)OC1=O (centres undefined) | 2% | – | – |
| 0.63 | CCCCCCCCCCCCOC1=C(O)OC(C(O)CO)C1=O (centres undefined) | 83% | – | – |
| < 0.2 | CCCCCCCCOC1=C(O)OC(C(O)CO)C1=O (centres undefined) | 20% | – | – |
| 2.49 | CCCCCCCCCCCCOC1=C(O)C(=O)OC1C(O)CO (centres undefined) | 88% | 34% | – |
| 0.55 | CCCCCCCCC(=O)COC1=C(O)C(=O)OC1C(O)CO (centres undefined) | 64% | 33% | – |
| 0.62 | CCCCCCCCOC1=C(O)C(=O)OC1C(O)CO (centres undefined) | 40% | 9% | – |
